This is a sample that favours compounds with a hit; in the whole collection about 2% have one here.
HGIII-sPLA2 inh = Inhibits HGIII-sPLA2 liposome hydrolysis, primary screen; Q9NZ20; QFRET BODIPY PC-A2 liposome hydrolysis, fluorescence; inhibition, % at 12.2 µM; 370,000 tested, 0.56% active;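 active = inhibition above mean plus 3 SD of compounds lying within the high and low control bounds, cut at about 19% in these data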
Target sequence (Q9NZ20 whole entry, looked up): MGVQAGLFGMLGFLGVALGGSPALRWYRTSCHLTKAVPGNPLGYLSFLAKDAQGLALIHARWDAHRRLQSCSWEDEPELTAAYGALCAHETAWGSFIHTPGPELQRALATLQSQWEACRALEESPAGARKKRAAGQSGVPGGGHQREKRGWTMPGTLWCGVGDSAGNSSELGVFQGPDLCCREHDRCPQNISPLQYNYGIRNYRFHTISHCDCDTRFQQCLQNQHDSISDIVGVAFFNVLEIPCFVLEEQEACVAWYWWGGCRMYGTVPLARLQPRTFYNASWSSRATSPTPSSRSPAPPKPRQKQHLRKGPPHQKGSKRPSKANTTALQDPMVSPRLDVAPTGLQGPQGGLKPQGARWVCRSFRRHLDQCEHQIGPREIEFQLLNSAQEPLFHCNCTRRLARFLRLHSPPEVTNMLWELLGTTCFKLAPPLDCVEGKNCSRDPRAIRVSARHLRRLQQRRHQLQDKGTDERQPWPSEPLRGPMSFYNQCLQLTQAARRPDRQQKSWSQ
SR-BI DiI-HDL act = enhances SR-BI lipid uptake from DiI-HDL | CHO ldlA[mSR-BI] cells, DiI-HDL uptake fluorescence, 3 h; 100 = double the neutral-control signal | activation, % at 12.5 µM | 320,000 tested, 0.096% active | AID 504775;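 active = mean replicate activation of at least 60% and every replicate at or above 60%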
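Test system: SR-BI-overexpressing, LDLR-lacking CHO cells; Medium: Ham's F12 with 0.5% BSA, HEPES 25 mM, pH 7.4; Schedule: 3 h, 37 °C; Technique: bottom-read fluorescence, 550/595 nm.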
SR-BI HDL uptake = mouse SR-BI HDL lipid transfer inhibition | ldlA[mSR-BI] CHO cells, DiI-HDL uptake fluorescence, 3 h | inhibition, % at 12.5 µM | 320,000 tested, 0.96% active | AID 488896;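 active = mean replicate inhibition of at least 70% and a set share of replicates each scoring 70 or more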
NSD2 inh = blocks human histone methyltransferase NSD2; O96028; NSD2 peptide methylation, AlphaScreen, 120 min; inhibition, % at 12.5 µM; 310,000 tested, 0.54% active; AID 743445; in the data active = inhibition above about 50%
XiGFP reactiv = X-chromosome reactivation activator | XiGFP mouse fibroblasts, % GFP-positive cells imaging, 3 d; cells co-treated with 5-aza-dC sensitizer; scaled so ellipticine positive control = 100% | 360,000 tested, 0.055% active | activation, % at 7.58 µM;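 active = mean normalized replicate activation at least 10% and every replicate at or above 10%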
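System: 68-5-11 XiGFP fibroblast line; Timing: 3 days compound exposure; Compound dosing: one concentration, pinned; Benchmarks: positive control ellipticine, 6 µM final; Buffer or medium: DMEM containing 5-aza-dC.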
ARNT TACC3 PPI = ARNT/TACC3 interaction disruption | AID 623870 | AlphaScreen His-ARNT PAS-B/GST-TACC3 binding, luminescence; TACC3 fragment carries E629A point mutation | inhibition, % at 9.99 µM | 390,000 tested, 0.66% active;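 active = mean inhibition of replicates at least 50% and at least half of replicates each reaching 50%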
Large screens that a line does not name were inactive.

C=CCOc1ccc(/C=N/N2C(=O)C(CC(=O)Nc3ccc(F)cc3F)SC2=NC)cc1 (centres undefined)	none
COC(=O)c1cc(OC)c(OC)cc1NC(=O)c1cccc(C)c1	SR-BI HDL uptake 81
COC(=O)c1[nH]c2ccc(C)cc2c1NC(=O)Nc1ccccc1OC	SR-BI HDL uptake 80 (no result: XiGFP reactiv)
Cc1ccc(S(=O)(=O)Nc2ccc3c(c2)C(=O)N([C@@H](C)CO)C[C@H](C)[C@H](CN(C)C(=O)CCCN(C)C)OCCCC[C@H](C)O3)cc1	none (no result: HGIII-sPLA2 inh, SR-BI DiI-HDL act, SR-BI HDL uptake, NSD2 inh)
CCC(C)C(=O)N1c2ccccc2C(=C2SC(C(=O)OC)=C(C(=O)OC)S2)C(=S)C1(C)C (centres undefined)	SR-BI HDL uptake 89 (no result: XiGFP reactiv, ARNT TACC3 PPI)
OCCN1CCN(C(=S)c2ccc(Cl)c(Cl)c2)CC1	ARNT TACC3 PPI 66 (no result: XiGFP reactiv)
C[C@@H]1CCCCO[C@H](CN(C)S(=O)(=O)c2cccs2)[C@H](C)CN([C@@H](C)CO)C(=O)c2cc(NC(=O)c3ccccc3)ccc2O1	none (no result: HGIII-sPLA2 inh, SR-BI DiI-HDL act, SR-BI HDL uptake, NSD2 inh)
CC1(C)Cc2c(ccc3ccccc23)/C(=C/C#N)N1	none (no result: XiGFP reactiv)
CCOC(=O)C1=C(C)NC(=O)NC1c1ccc(N(C)C)cc1 (centres undefined)	none (no result: NSD2 inh)
COC(=O)c1cc(OC)c(OC)cc1NC(=O)c1ccccc1	none (no result: XiGFP reactiv)
COC(=O)c1c(-c2ccsc2)sc2ccc(-c3cc(OC)c(OC)c(OC)c3)cc12	SR-BI HDL uptake 75 (no result: NSD2 inh)
C/C=C/c1ccc([C@@H]2[C@H](CO)N(C(=O)C3CC3)[C@H]2CN(CC)C(C)=O)cc1	none (no result: HGIII-sPLA2 inh, SR-BI DiI-HDL act, SR-BI HDL uptake, NSD2 inh)
Nc1[nH]c(=O)nc(Nc2ccccc2)c1N=O	XiGFP reactiv inconclusive, ARNT TACC3 PPI 28
CC12CN3CC(C)(CN(C1)C3c1ccc(Cl)cc1Cl)C2O (centres undefined)	SR-BI DiI-HDL act 79 (no result: XiGFP reactiv)
O=C(Nc1ccc(S(=O)(=O)N2CCOCC2)cc1)c1ccc(Cl)s1	none (no result: XiGFP reactiv)
Cc1ccc(C)c(NC(=O)CSc2nc3[nH]ncc3c(=O)[nH]2)c1	none
Cc1ccccc1CSc1nnc(NC(=O)C2COc3ccccc3O2)s1 (centres undefined)	none (no result: XiGFP reactiv)
CC(=O)N(/N=C1\Sc2ccccc2C1=O)c1ccc(C)cc1C	none (no result: XiGFP reactiv)
COC(=O)c1[nH]c2ccc(C)cc2c1NC(=O)CN1CCc2cc(OC)c(OC)cc2C1	none (no result: XiGFP reactiv)
CC(=O)c1ccc(Nc2nc(-c3sc(C)nc3C)cs2)cc1	none (no result: SR-BI DiI-HDL act, SR-BI HDL uptake, ARNT TACC3 PPI)
S=C(N/N=C/c1ccccc1)N1CCOCC1	ARNT TACC3 PPI 46
Cc1nc(NC(=O)CCl)sc1C(=O)N(C)C	none
Cc1cccc(C)c1OCC(=O)Nc1oc(-c2ccccc2)c(-c2ccccc2)c1C#N	SR-BI HDL uptake 82 (no result: NSD2 inh, XiGFP reactiv)
O=C(c1ccc2nc(-c3ccco3)c(-c3ccco3)nc2c1)N1CCN(c2ccccc2)CC1	none (no result: XiGFP reactiv)
COC(=O)c1c(-c2ccc(OC)cc2)sc2cc3c(cc12)OCO3	none (no result: NSD2 inh)
CCOc1ccc(NC(=O)CN(C)C(=O)c2ccc(N3CCCCCC3)c([N+](=O)[O-])c2)cc1OCC	SR-BI HDL uptake 86
COC(=O)c1cccc(NC(=O)c2ccccc2)c1	none
COc1ccc(CCNC(=O)c2ccc(Cl)cc2)cc1OC	none
O=C(CCN1CCN(C(c2ccccc2)c2ccccc2)CC1)N/N=C/c1ccc(O)cc1O	ARNT TACC3 PPI 45
c1ccc2c(c1)ccc1ccccc12	none (no result: NSD2 inh, XiGFP reactiv)
COc1ccc(C(OC(=O)c2ccco2)C(=O)NC2CCCCC2)cc1OC (centres undefined)	SR-BI DiI-HDL act 336 (no result: XiGFP reactiv)
Cc1cccc(NC(=S)NNC(=O)c2csc3c2CCCC3)c1	none (no result: XiGFP reactiv)
O=C(O)CN1C(=O)/C(=C\c2cn(-c3ccccc3)nc2-c2ccccc2)SC1=S	ARNT TACC3 PPI 46 (no result: HGIII-sPLA2 inh, XiGFP reactiv)
COc1cc(OC)c(C(=O)Nc2cc(Cl)ccc2-n2cncn2)cc1OC	SR-BI HDL uptake 81
COc1ccc(Br)cc1/C=N/NC(=O)c1ccc(OC)c(OC)c1	SR-BI HDL uptake 92
Cc1cc(C)c2nc(NNC(=O)c3ccc(S(=O)(=O)N4CC(C)CC(C)C4)cc3)sc2c1 (centres undefined)	HGIII-sPLA2 inh 41, SR-BI HDL uptake 139 (no result: NSD2 inh)
O=C(COC(=O)c1cc([N+](=O)[O-])ccc1N1CCOCC1)Nc1ncc(Cl)cc1Cl	SR-BI HDL uptake 86 (no result: SR-BI DiI-HDL act)
COC(=O)c1ccc(NC(=O)c2cccc(NC(=O)c3ccccc3)c2)cc1	SR-BI HDL uptake 73
Cc1ccccc1NC(=S)N(CCN(C)C)C(C)c1ccccn1 (centres undefined)	none (no result: XiGFP reactiv)
COc1ccc(CCn2c(=O)[nH]c3cc(C(=O)N4CCN(c5ccccc5)CC4)ccc3c2=O)cc1OC	none
Oc1ccc(/C=N/n2c(-c3ccco3)csc2=Nc2cccnc2)c(O)c1	ARNT TACC3 PPI 64 (no result: XiGFP reactiv)
CC(Oc1ccccc1)C(=O)NNC(=O)c1ccccn1 (centres undefined)	ARNT TACC3 PPI 51
O=C(/C=C/c1ccco1)NCCc1ccc(F)cc1	none (no result: SR-BI DiI-HDL act, SR-BI HDL uptake)
CCOC(=O)c1c(C)oc2c1c(C=NC1CCS(=O)(=O)C1)c(O)c1ccccc12 (centres undefined)	NSD2 inh 88
COc1ccc(C(=O)Nc2oc(-c3ccccc3)c(-c3ccccc3)c2C#N)cc1	SR-BI HDL uptake 83 (no result: XiGFP reactiv, ARNT TACC3 PPI)
C=CCn1c(SCC(C)=O)nc2scc(-c3ccco3)c2c1=O	none (no result: SR-BI DiI-HDL act, SR-BI HDL uptake)
CC1CC(=O)c2c(cc3c(-c4c(O)cc(O)c5c(O)c6c(cc45)OC(C)CC6=O)c(O)cc(O)c3c2O)O1 (centres undefined)	SR-BI HDL uptake 117, ARNT TACC3 PPI 96 (no result: HGIII-sPLA2 inh, NSD2 inh, XiGFP reactiv)
CCCC(=O)Nc1ccc(C(=O)Nc2cccc(OC)c2)cc1	SR-BI HDL uptake 74
Cn1cc(C(=O)c2ccc(Cl)cc2Cl)cc1C(=O)N/N=C(\N)COc1ccc(Cl)cc1	none (no result: SR-BI DiI-HDL act, SR-BI HDL uptake)
CC1CC(C)(C)CC2(C1)NC(=O)N(CC(=O)Nc1ccc(N3CCCCC3)cc1)C2=O (centres undefined)	SR-BI HDL uptake 73 (no result: SR-BI DiI-HDL act)
CCc1nn(C(C)C(=O)NCCN2CCN(c3cccc(C)c3C)CC2)c(=O)c2cc3occc3n12 (centres undefined)	SR-BI HDL uptake 80 (no result: XiGFP reactiv)
COC(=O)c1ccc(CSc2ccc3nnc(-c4ccccn4)n3n2)o1	ARNT TACC3 PPI 58 (no result: NSD2 inh)
CCOC(=O)c1c(NC(=O)Cn2nc(C(=O)O)c3ccccc3c2=O)sc2c1CCC(C)C2 (centres undefined)	none
Cc1cc(C)c(OCCN2C(=O)NC(C)(C)C2=O)c(Cl)c1	none (no result: XiGFP reactiv)
COc1ccc(C(=O)Nc2ccc(Nc3ccccc3)cc2)cc1Br	SR-BI HDL uptake 98
CCN(CC)CCC(c1ccc(N(C)C)cc1)c1c(O)cc(OC)cc1OC (centres undefined)	ARNT TACC3 PPI 30 (no result: NSD2 inh)
CCOc1cc(NC(=O)c2ccccn2)c(OCC)cc1NC(=O)c1cccc(C)c1	SR-BI HDL uptake 71
[O-][n+]1cccc2cccc(O)c21	ARNT TACC3 PPI 53
COc1ccc2c3c(n(C)c2c1)[C@@H](CO)NCC31CN(Cc2cc(F)ccc2F)C1	none (no result: HGIII-sPLA2 inh, SR-BI DiI-HDL act, SR-BI HDL uptake, NSD2 inh, ARNT TACC3 PPI)

Compound activity from PubChem BioAssay.
